Measurements pooled from the literature.
Each line is one published result; the experiments were not run side by side.
Target: Serine/threonine-protein kinase PAK 4 (PAK4, Homo sapiens, UniProt O96013)

Cc1c[nH]c2nccc(Oc3c(F)cc(Nc4cc(Cl)nc(N)n4)cc3F)c12  remaining binding (cell-free assay, competition with immobilised ligand; 0.1 µM): 100%
CCN(CC)CCNC(=O)c1c(C)[nH]c(/C=C2\C(=O)Nc3ccc(F)cc32)c1C  inhibition (enzyme activity, inhibitor; 0.3 µM): -9%
Cc1sc(C(=O)NC2COC2)cc1-n1cc(NC(=O)Nc2c(F)cccc2Cl)cn1  remaining activity (enzyme activity, inhibitor; 10 µM): 106%
CC(C)(C)C(=O)c1sc(NC2CCCCC2)nc1N  remaining activity (enzyme activity, inhibitor; 10 µM): 88%
CN(c1ccnc(CNc2nc(Nc3ccc4c(c3)CC(=O)N4)ncc2C(F)(F)F)n1)S(C)(=O)=O  remaining binding (cell-free assay, competition with immobilised ligand; 1 µM): 52%
Nc1ncnc2occ(-c3ccc(NC(=O)Nc4cc(C(F)(F)F)ccc4F)cc3)c12  remaining signal (cell-free assay, inhibitor; 20 µM): 61%
O=C(CSc1nc2nccnc2c(=O)n1CCc1ccccc1)Nc1nccs1  inhibition (enzyme activity, inhibitor; 10 µM): 2%
CC1=C(C#N)C(c2ccc3c(c2)c(NC(=O)c2ccccc2C)nn3C)C(C#N)=C(C)N1  remaining binding (cell-free assay, competition with immobilised ligand; 1 µM): 100%
COc1cc2c(N3CCN(C(=O)Nc4ccc(OC(C)C)cc4)CC3)ncnc2cc1OCCCN1CCCCC1  remaining signal (cell-free assay; 0.5 µM): 103%
COc1cc(Cl)c(C(=O)N[C@@H](CN[C@H]2CC[C@@H](N)CC2)Cc2ccc(C#N)cc2)cc1-c1ccc(CN[C@H](C)c2ccc(C)cc2)o1  remaining activity (enzyme activity, inhibitor; 1 µM): 102%
CS(=O)(=O)CCNCc1ccc(-c2ccc3ncnc(Nc4ccc(OCc5cccc(F)c5)c(Cl)c4)c3c2)o1  remaining signal (cell-free assay; 0.5 µM): 89.9%
Cc1[nH]c(/C=C2\C(=O)Nc3ccc(F)cc32)c(C)c1C(=O)N[C@H]1CCN(C(=O)N(C)C)C1  remaining activity (enzyme activity, inhibitor; 0.1 µM): 109%
CNC(=O)c1cc(Oc2ccc(NC(=O)Nc3ccc(Cl)c(C(F)(F)F)c3)cc2)ccn1  inhibition (enzyme activity, inhibitor; 0.3 µM): -11%
O=C(Nc1cnn(-c2csc(C(=O)NC3COC3)c2)c1)Nc1ccccc1Cl  remaining activity (enzyme activity, inhibitor; 5 µM): 98.9%
O=C1Nc2ccc(Cl)cc2C1=Cc1cc(Cl)c(O)c(Cl)c1  remaining signal (cell-free assay; 0.5 µM): 88.7%
Nc1nc(Nc2ccccc2)sc1C(=O)c1c(F)cccc1F  remaining activity (enzyme activity, inhibitor; 10 µM): 47%
FC(F)c1nc2ccccc2n1-c1nc(N2CCOCC2)nc(N2CCOCC2)n1  remaining activity (enzyme activity, inhibitor; 10 µM): 92%
COc1cc(-c2cc(-c3ccc(N4CCNCC4)cc3)cnc2C)cc(OC)c1OC  inhibition (enzyme activity, inhibitor; 0.1 µM): 1%
CN(c1ncccc1CNc1nc(Nc2ccc3c(c2)CC(=O)N3)ncc1C(F)(F)F)S(C)(=O)=O  inhibition (enzyme activity, inhibitor; 1 µM): 88.5%
COc1cc2ncnc(Nc3ccc(F)c(Cl)c3)c2cc1OCCCN1CCOCC1  remaining signal (cell-free assay; 0.5 µM): 90.2%
CS(=O)(=O)N1CCCC(NC(=O)[C@H](CCC2CCCCC2)NC(=O)c2ccc(CNc3ncnc4c3nnn4-c3ccccc3)cc2)C1 (stereo partly shown)  remaining binding (cell-free assay, competition with immobilised ligand; 0.1 µM): 100%
FC(F)(F)Oc1cccc(-c2cnc3ccc(-c4ccncc4)nn23)c1  activity vs control (enzyme activity, inhibitor, radiometric; 5 µM): 64%
CC(C)(C)c1nc2c(s1)c1nc(N)ncc1c1ccc(NS(=O)(=O)c3c(F)cccc3F)c(F)c12  remaining activity (enzyme activity, inhibitor, radiometric; 1 µM): 86%
Cc1ccc(Nc2nccc(N(C)c3ccc4c(C)n(C)nc4c3)n2)cc1S(N)(=O)=O  inhibition (enzyme activity, inhibitor; 10 µM): 35%
CN(C(=O)c1ccccc1)c1cc(N(C)c2ccc3c(c2)CCc2ccc(C(=O)NCCN4CCOCC4)cc2C3=O)ccc1F  remaining binding (cell-free assay, competition with immobilised ligand; 1 µM): 83%
Cc1ccc(C(=O)NCc2ccsc2)cc1C#Cc1cn(C(C)C)c2ncnc(N)c12  activity vs control (enzyme activity, inhibitor; 1 µM): 102%
CCN(CC)CCNC(=O)c1c(C)[nH]c(/C=C2\C(=O)Nc3ccc(F)cc32)c1C  remaining activity (enzyme activity, inhibitor; 0.1 µM): 90%
C[C@@H]1CN(c2cc(-c3n[nH]c4ccc(OC5(C)CC5)cc34)ncn2)C[C@H](C)O1  remaining binding (cell-free assay, competition with immobilised ligand; 0.1 µM): 97%
COc1cc(/C=C/C(=O)CC(=O)/C=C/c2ccc(O)c(OC)c2)ccc1O  activity vs control (enzyme activity, inhibitor; 1 µM): 78%
CCC(=O)N[C@H]1CC[C@@H](C(=O)N(C)c2ccc(-c3nc4ccccc4o3)cc2)C1  remaining binding (cell-free assay, competition with immobilised ligand; 1 µM): 100%
CC(C)(O)[C@H]1CC[C@H](Nc2ccc3ncc(-c4cccc(C(F)(F)F)c4)n3n2)CC1  remaining activity (enzyme activity, inhibitor; 1 µM): 98%
Cc1cc(NC(=O)c2cccc3cc(-c4cccc5[nH]nc(N)c45)ccc23)ccc1F  activity vs control (enzyme activity, inhibitor; 0.1 µM): 97%
COc1cccc(CNC(=O)c2nc3scc(COCc4ccc(C(=O)O)cc4)c3c(=O)[nH]2)c1  remaining binding (cell-free assay, competition with immobilised ligand; 1 µM): 100%
COc1cc(Nc2cnc(C#N)c(O[C@H](C)CN(C)C)n2)ncc1-c1cnn(C)c1  remaining activity (enzyme activity, inhibitor, radiometric; 1 µM): 87%
